Laboratory results published in ChEMBL document CHEMBL2311473, “Characterization of antimicrobial, cytotoxic, and antiendotoxin properties of short peptides with different hydrophobic amino acids at "a" and "d" positions of a heptad repeat sequence” (J Med Chem, 2013).
Values after ≈ are worked out from the molar mass of the structure shown. Active and inactive are the calls of the source. The rule behind the calls is not given here.

Key:
[1] = Binding affinity to PC/Chol lipid vesicles assessed as induction of large blue shift at 1 uM by fluorescence assay; assay type: physicochemical
Staphylococcus aureus [2] = assay: Antibacterial activity against methicillin-resistant Staphylococcus aureus after 18 hrs by broth dilution method; assay type: functional
Summary of the method: (§1)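 Bacteria grown aerobically at 37 °C in Mueller-Hinton broth to mid-log phase (OD600), diluted to ~10^6 cfu/mL, then mixed 1:1 with 2-fold serial peptide dilutions in water. Incubation ~18 h at 37 °C before MIC read-out (μM).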

[3] = Induction of dissipation of diffusion potential in PE/PG lipid vesicles by fluorescence assay; assay type: physicochemical
Summary of the method: (§2)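 SUVs of PC/Chol (8:1 w/w) or PE/PG (7:3 w/w) treated with peptide. Dissipation of diffusion potential taken as percentage fluorescence recovery ~5 min after peptide addition, with valinomycin used for reference levels. Plotted against peptide/lipid molar ratio.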

Cryptococcus neoformans = assay: Antifungal activity against Cryptococcus neoformans after 72 hrs by NCCLS microbroth dilution method; assay type: functional
Summary of the method: (§3)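 Microbroth dilution in MOPS-buffered RPMI 1640 following NCCLS guidelines. Inoculum 1−5 × 10^3 cells/mL, peptide range 50−0.36 (mass/mL). Plates held in a moist chamber at 35 °C and A492 read after 48 h (Candida spp.), 72 h (A. fumigatus, S. schenckii, C. neoformans) or 96 h (T. mentagrophytes). MIC taken as 90% growth inhibition versus growth control.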

[4] = Cytotoxicity against human RBC assessed as hemolysis at 60 uM; assay type: cell-based, Erythrocyte; conditions: red blood cells (RBC), read-out: Activity
Summary of the method: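 hRBCs in PBS exposed to peptide. Hemoglobin release read as supernatant absorbance at 540 nm. Hemolysis % = (Asample − Ablank)/(Atriton − Ablank) × 100, with PBS blank and 0.2% Triton X-100 (final) as 100% reference.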

RAW264.7 [5] = assay: Antiinflammatory activity in mouse RAW264.7 cells assessed as downregulation of LPS-induced iNOS2 expression at 4.5 uM after 24 hrs by Western blotting analysis; assay type: functional, cell-based
Summary of the method: (§4)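 RAW 264.7 cells (~2 × 10^5) stimulated with LPS 1 μg/mL plus peptide 4.5 μM for 24 h. Cells washed in ice-cold PBS and lysed in Laemmli buffer. SDS-PAGE (8% gel iNOS-2, 12% TNF-α), nitrocellulose transfer, alkaline phosphatase secondary with NBT/BCIP. Band densities normalized to β-actin. LPS-only and untreated cells served as controls.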

Escherichia coli [6] = assay: Antibacterial activity against Escherichia coli ATCC 10536 after 18 hrs by broth dilution method; assay type: functional; conditions: ATCC 10536, 18 h; summary of the method: as §1
RAW264.7 [7] = assay: Antiinflammatory activity in mouse RAW264.7 cells assessed as inhibition of LPS-induced TNFalpha secretion at 1.5 to 4.5 uM after 12 hrs by ELISA; assay type: functional, cell-based
Summary of the method: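 RAW 264.7 cells treated with LPS alone or LPS plus peptide. TNF-α and IL-6 measured by ELISA in culture supernatant and expressed as percentage inhibition of LPS-induced secretion. Mean of three independent experiments, SD shown.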

RAW264.7 [8] = assay: Antiinflammatory activity in mouse RAW264.7 cells assessed as downregulation of LPS-induced TNFalpha expression at 4.5 uM after 24 hrs by Western blotting analysis; assay type: functional, cell-based; summary of the method: as §4
Lipopolysaccharide (LPS) [9] = assay: Binding affinity to LPS assessed as inhibition of LPS-induced LAL enzyme activation at 9 uM after 30 mins by spectrophotometric analysis
Summary of the method: (§5)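 Chromogenic limulus amoebocyte lysate endotoxin kit. Peptide binding to LPS estimated from inhibition of LPS-induced LAL enzyme activation, i.e. reduced substrate colour, and reported as percentage LPS binding.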

[10] = Binding affinity to PE/PG lipid vesicles assessed as induction of large blue shift at 1 uM by fluorescence assay; assay type: physicochemical
Escherichia coli [11] = assay: Drug uptake in Escherichia coli ATCC 10536 assessed as membrane localization at 3 uM after 30 mins by confocal microscopic analysis; assay type: ADME, organism-based; conditions: in vivo, 0.5 h
Summary of the method: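 E. coli (~10^6 CFU/mL) in LB incubated with fluorescent-labeled peptide (~3.0 μM) for half an hour. Cells centrifuged, washed and imaged by confocal microscopy (DIC and fluorescence).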

[12] = Binding affinity to PC/Chol lipid vesicles assessed as decrease in acrylamide-induced tryptophan fluorescence quenching at 1 uM; assay type: physicochemical
Summary of the method: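 Acrylamide quencher added in aliquots from 3.0 M stock to peptide with PC/Chol (8:1) or PE/PG (7:3) SUVs, peptide/lipid 1:100. Trp excited at 295 nm. Values corrected for dilution and vesicle-blank scatter, then fitted to Stern–Volmer F0/F = 1 + KSV[Q].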

[13] = Drug uptake in human RBC assessed as membrane localization at 9 uM after 10 to 30 mins by confocal microscopic analysis; assay type: ADME; conditions: erythrocyte
Summary of the method: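 Fresh hRBCs (3% in PBS) incubated with NBD-labeled peptide (~9.0 μM) for 10–30 min at 37 °C. Washed, fixed in 2% paraformaldehyde 10 min, and imaged by confocal microscopy at constant photomultiplier setting.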

[14] = Cytotoxicity against human RBC assessed as induction of membrane damage at 25 uM after 5 mins by annexin V-FITC staining-based FACS flow cytometric analysis; assay type: cell-based; conditions: erythrocyte
Summary of the method: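 hRBCs (~3.0 × 10^7 cells/mL) treated with peptide (~25.0 μM) for 5 min at room temperature. Stained with FITC-annexin V and analysed by flow cytometry, 10000 events, compared with untreated control.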

Bacillus subtilis = assay: Antibacterial activity against Bacillus subtilis ATCC 6633 after 18 hrs by broth dilution method; assay type: functional; conditions: ATCC 6633, 18 h; summary of the method: as §1
Staphylococcus aureus [15] = assay: Bactericidal activity against Staphylococcus aureus ATCC 9144 assessed as induction of membrane depolarization at up to 7 uM by DiSC3(5) staining-based fluorescence assay; assay type: functional, organism-based
Summary of the method: (§6)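 Membrane potential dye diS-C3-5 preincubated 1 h with hRBC or S. aureus suspensions; I0 is steady-state fluorescence after this incubation. Peptide then added at varying concentrations. Depolarization expressed as percentage fluorescence recovery (Ft) versus peptide concentration.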

Candida parapsilosis = assay: Antifungal activity against Candida parapsilosis ATCC 22019 after 48 hrs by NCCLS microbroth dilution method; assay type: functional; conditions: Lodderomyces parapsilosis, ATCC 22019, 48 h; summary of the method: as §3
[16] = Induction of dissipation of diffusion potential in PC/Chol lipid vesicles by fluorescence assay; assay type: physicochemical; summary of the method: as §2
Lipopolysaccharide (LPS) [17] = assay: Binding affinity to LPS assessed as inhibition of LPS-induced LAL enzyme activation at 18 uM after 30 mins by spectrophotometric analysis; summary of the method: as §5
[18] = Cytotoxicity against human RBC assessed as induction of membrane depolarization at up to 16 uM by DiSC3(5) staining-based fluorescence assay; assay type: cell-based; conditions: erythrocyte; summary of the method: as §6
Sporothrix schenckii = assay: Antifungal activity against Sporothrix schenckii after 72 hrs by NCCLS microbroth dilution method; assay type: functional; summary of the method: as §3
Pseudomonas aeruginosa = assay: Antibacterial activity against Pseudomonas aeruginosa ATCC BAA-427 after 18 hrs by broth dilution method; assay type: functional; conditions: ATCC BAA-427, 18 h; summary of the method: as §1
[19] = system: Staphylococcus epidermidis; assay: Antibacterial activity against Staphylococcus epidermidis NRRL B-4268 after 18 hrs by broth dilution method; assay type: functional; conditions: NRRL B-4268, 18 h; summary of the method: as §1
[20] = system: Trichophyton mentagrophytes; assay: Antifungal activity against Trichophyton mentagrophytes after 96 hrs by NCCLS microbroth dilution method; assay type: functional; summary of the method: as §3
Aspergillus fumigatus = assay: Antifungal activity against Aspergillus fumigatus after 72 hrs by NCCLS microbroth dilution method; assay type: functional; summary of the method: as §3

Structure (SMILES)	Activity [1]	MIC (Staphylococcus aureus [2])	Activity [3]	MIC (Cryptococcus neoformans)	hemolysis at 60 µM [4]	Activity (RAW264.7 [5])	MIC (Escherichia coli [6])	inhibition (RAW264.7 [7])	Activity (RAW264.7 [8])	inhibition (Lipopolysaccharide (LPS) [9])	Activity [10]	Drug uptake (Escherichia coli [11])	Activity [12]	Drug uptake [13]	Activity [14]	MIC (Bacillus subtilis)	Activity (Staphylococcus aureus [15])	MIC (Candida parapsilosis)	Activity [16]	inhibition (Lipopolysaccharide (LPS) [17])	other results
C[C@H](N)C(=O)O [ALANINE]	Not Active	> 25 µM	Active	> 25 µM	1%	Active	4.5 µM (≈ 0.401 µg/mL)	Active	Active	7%	Active	Active	Not Active	Not Active	Non-toxic	20 µM (≈ 1.78 µg/mL)	Active	25 µM (≈ 2.23 µg/mL)	Active	10%	Activity [18]: Non-toxic; MIC (Sporothrix schenckii): 25 µM (≈ 2.23 µg/mL); MIC (Pseudomonas aeruginosa): 6.25 µM (≈ 0.557 µg/mL); MIC [19]: 8 µM (≈ 0.713 µg/mL); MIC [20]: > 25 µM; MIC (Aspergillus fumigatus): > 25 µM
CC(C)C[C@H](N)C(=O)O [LEUCINE]	Active	6.25 µM (≈ 0.82 µg/mL)	Active	6.1 µM (≈ 0.8 µg/mL)	80%	Active	6.25 µM (≈ 0.82 µg/mL)	Active	Active	90%	Active	Active	Active	Active	Toxic	10.5 µM (≈ 1.38 µg/mL)	Active	3 µM (≈ 0.394 µg/mL)	Active	Active	Activity [18]: Toxic; MIC (Sporothrix schenckii): 1.56 µM (≈ 0.205 µg/mL); MIC (Pseudomonas aeruginosa): 11.2 µM (≈ 1.47 µg/mL); MIC [19]: 12.1 µM (≈ 1.59 µg/mL); MIC [20]: 1.56 µM (≈ 0.205 µg/mL); MIC (Aspergillus fumigatus): 3.1 µM (≈ 0.407 µg/mL)
CC(C)[C@H](N)C(=O)O [VALINE]	Not Active	12.5 µM (≈ 1.46 µg/mL)	Active	8.4 µM (≈ 0.984 µg/mL)	10%	Active	3 µM (≈ 0.351 µg/mL)	Active	Active	22%	Active	Active	Not Active	Active	Non-toxic	6.8 µM (≈ 0.797 µg/mL)	Active	1.5 µM (≈ 0.176 µg/mL)	Active	29%	Activity [18]: Non-toxic; MIC (Sporothrix schenckii): 6 µM (≈ 0.703 µg/mL); MIC (Pseudomonas aeruginosa): 3.2 µM (≈ 0.375 µg/mL); MIC [19]: 6 µM (≈ 0.703 µg/mL); MIC [20]: 6 µM (≈ 0.703 µg/mL); MIC (Aspergillus fumigatus): 8.4 µM (≈ 0.984 µg/mL)
